{"source": "ChEMBL document CHEMBL1140884", "about": "“Oligodeoxyribonucleotide-based antagonists for Toll-like receptors 7 and 9” (2009)", "key": {"[1]": {"biological_target": "T1, Toll-like receptor 9 (Mus musculus) (UniProt Q9EQU3)", "T1 sequence (whole entry)": "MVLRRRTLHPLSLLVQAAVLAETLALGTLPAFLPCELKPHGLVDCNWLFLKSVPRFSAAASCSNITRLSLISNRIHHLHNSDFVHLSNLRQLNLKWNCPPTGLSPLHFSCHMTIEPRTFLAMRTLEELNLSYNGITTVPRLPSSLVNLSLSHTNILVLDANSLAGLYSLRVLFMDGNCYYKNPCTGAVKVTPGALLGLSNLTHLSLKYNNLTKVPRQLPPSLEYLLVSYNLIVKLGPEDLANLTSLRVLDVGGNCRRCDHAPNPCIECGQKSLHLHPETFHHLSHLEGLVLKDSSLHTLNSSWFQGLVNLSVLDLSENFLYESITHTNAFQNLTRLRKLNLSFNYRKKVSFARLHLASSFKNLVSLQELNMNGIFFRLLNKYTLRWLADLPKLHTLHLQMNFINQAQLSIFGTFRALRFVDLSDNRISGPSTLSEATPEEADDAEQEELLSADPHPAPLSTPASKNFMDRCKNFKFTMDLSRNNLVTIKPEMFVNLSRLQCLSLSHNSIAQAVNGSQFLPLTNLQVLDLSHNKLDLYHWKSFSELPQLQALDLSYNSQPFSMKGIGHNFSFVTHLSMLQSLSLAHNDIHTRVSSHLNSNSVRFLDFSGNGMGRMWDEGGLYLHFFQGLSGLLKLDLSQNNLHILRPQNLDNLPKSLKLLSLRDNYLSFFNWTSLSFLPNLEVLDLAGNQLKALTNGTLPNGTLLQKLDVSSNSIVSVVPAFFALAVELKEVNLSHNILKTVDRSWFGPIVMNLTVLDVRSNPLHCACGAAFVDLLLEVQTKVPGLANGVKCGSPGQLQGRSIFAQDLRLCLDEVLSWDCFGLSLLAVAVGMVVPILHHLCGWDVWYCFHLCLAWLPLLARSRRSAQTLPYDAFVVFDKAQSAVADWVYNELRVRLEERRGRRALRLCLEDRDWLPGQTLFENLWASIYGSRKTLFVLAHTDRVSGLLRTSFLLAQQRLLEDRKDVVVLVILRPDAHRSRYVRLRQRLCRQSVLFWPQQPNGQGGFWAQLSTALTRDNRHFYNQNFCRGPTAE", "experiment": "Agonist activity at mouse TLR9 expressed in HEK293 cells assessed as activation of NF-kappaB at 10 ug/mL by SEAP reporter gene assay", "format": "functional, cell-based", "summary_of_the_method": "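HEK293 cells stably expressing mouse TLR9 were transiently transfected with a SEAP reporter for 6 h. Compounds were added at 10 µg/mL for 18 h. SEAP was read with Quanti-Blue substrate and expressed as fold change in NF-κB activity.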"}, "[2]": {"biological_target": "T1, Toll-like receptor 9 (Mus musculus)", "experiment": "Antagonist activity at mouse TLR9 expressed in HEK293 cells assessed as inhibition of 5'-CTATCTGACGTTCTCTGT-3'-induced NF-kappaB activation by SEAP reporter gene assay", "format": "functional, cell-based", "summary_of_the_method": "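Mouse TLR9-HEK293 cells were transfected with a SEAP reporter for 6 h. They were then stimulated for 18 h with agonist (0.25 or 0.5 µg/mL) plus increasing antagonist concentrations or set agonist:antagonist ratios. Quanti-Blue read-out, reported as % NF-κB activity with agonist alone as 100%.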"}, "Mus musculus [3]": {"system": "Mus musculus", "experiment": "Induction of IL6 secretion in C57BL/6 mouse at 20 mg/kg, sc", "format": "functional, organism-based", "set-up": "dose 20 mg/kg", "summary_of_the_method": "(§1)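 Female C57BL/6 mice, 6–8 weeks old (n=3), were injected sc with single compounds at 0.25 or 20 mg/kg. Serum was collected by retro-orbital bleed 2 h later and cytokines were measured by Luminex mouse 20-plex assay.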"}, "Mus musculus [4]": {"system": "Mus musculus", "experiment": "Induction of cytokine MIG secretion in C57BL/6 mouse at 20 mg/kg, sc", "format": "functional, organism-based", "set-up": "dose 20 mg/kg", "summary_of_the_method": "as §1"}, "Mus musculus [5]": {"system": "Mus musculus", "experiment": "Induction of cytokine MCP1 secretion in C57BL/6 mouse at 20 mg/kg, sc", "format": "functional, organism-based", "set-up": "dose 20 mg/kg", "summary_of_the_method": "as §1"}, "Mus musculus [6]": {"system": "Mus musculus", "experiment": "Induction of cytokine KC secretion in C57BL/6 mouse at 20 mg/kg, sc", "format": "functional, organism-based", "set-up": "dose 20 mg/kg", "summary_of_the_method": "as §1"}, "Mus musculus [7]": {"system": "Mus musculus", "experiment": "Induction of IP10 secretion in C57BL/6 mouse at 20 mg/kg, sc", "format": "functional, organism-based", "set-up": "dose 20 mg/kg", "summary_of_the_method": "as §1"}, "Mus musculus [8]": {"system": "Mus musculus", "experiment": "Induction of IL10 secretion in C57BL/6 mouse at 20 mg/kg, sc", "format": "functional, organism-based", "set-up": "dose 20 mg/kg", "summary_of_the_method": "as §1"}, "Mus musculus [9]": {"system": "Mus musculus", "experiment": "Induction of IL12 secretion in C57BL/6 mouse at 20 mg/kg, sc", "format": "functional, organism-based", "set-up": "dose 20 mg/kg", "summary_of_the_method": "as §1"}, "Mus musculus [10]": {"species_on_record": "Mus musculus", "experiment": "Inhibition of 5'-TCTGACRTTCT-X-TCTTRCAGTCT-3'-induced IL12 production in C57BL/6 mouse measured after 2 hrs of induction by ELISA", "format": "functional, organism-based", "summary_of_the_method": "(§2)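 C57BL/6 mice (n=3) were given TLR9 agonist 0.25 mg/kg sc in the left flank and various antagonist doses sc in the right flank at the same time. Serum IL-12 was measured by sandwich ELISA 2 h after agonist.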"}, "Mus musculus [11]": {"species_on_record": "Mus musculus", "experiment": "Inhibition of 5'-TCTGACRTTCT-X-TCTTRCAGTCT-3'-induced IL12 production in C57BL/6 mouse at 1:4 agonist to drug ratio by ELISA", "format": "functional, organism-based", "summary_of_the_method": "as §2"}, "Mus musculus [12]": {"system": "Mus musculus", "experiment": "Inhibition of 5'-TCTGACRTTCT-X-TCTTRCAGTCT-3'-induced IL12 production in C57BL/6 mouse treated 6 hrs of induction and measured after 2 hrs at 2 mg/kg, sc", "format": "functional", "conditions": "C57BL/6, sc, route subcutaneous", "summary_of_the_method": "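Mice received antagonist sc at a low or high dose, then TLR9 agonist sc 6 h later. Serum IL-12 was determined 2 h after agonist administration.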"}, "Mus musculus [13]": {"system": "Mus musculus", "experiment": "Inhibition of 5-TCTGACRTTCT-X-TCTTRCAGTCT-3-induced IL12 production in C57BL/6 mouse treated 6 hrs of induction and measured after 2 hrs at 20 mg/kg, sc", "format": "functional", "conditions": "C57BL/6, sc, route subcutaneous"}, "Mus musculus [14]": {"system": "Mus musculus", "experiment": "Inhibition of 5-TCTGACRTTCT-X-TCTTRCAGTCT-3-induced IL12 production in C57BL/6 mouse at 20 mg/kg, sc up to 168 hrs", "format": "functional, organism-based", "set-up": "dose 20 mg/kg", "summary_of_the_method": "(§3)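 Female C57BL/6 mice, 6-8 weeks, n = 3, given antagonist 20 mg/kg sc. TLR9 agonist at 0.25 mg/kg sc at various intervals afterward; blood taken 2 h after agonist and serum IL-12 measured by sandwich ELISA. Representative of more than six independent experiments.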"}, "Mus musculus [15]": {"system": "Mus musculus", "experiment": "Inhibition of 5-TCTGACRTTCT-X-TCTTRCAGTCT-3-induced IL12 production in C57BL/6 mouse at 20 mg/kg, sc up to 120 hrs", "format": "functional", "conditions": "C57BL/6, sc, route subcutaneous", "summary_of_the_method": "as §3"}}, "note": "Activity calls are given as the source filed them. The rule behind the calls is not given here."}
{"molecule": "CO[C@@H]1[C@H](OP(=O)(S)OC[C@H]2O[C@@H](n3ccc(N)nc3=O)C[C@@H]2OP(=O)(S)OC[C@H]2O[C@@H](n3cnc4c(=O)[nH]c(N)nc43)C[C@@H]2OP(=O)(S)OC[C@H]2O[C@@H](n3cc(C)c(=O)[nH]c3=O)C[C@@H]2OP(=O)(S)OC[C@H]2O[C@@H](n3cc(C)c(=O)[nH]c3=O)C[C@@H]2OP(=O)(S)OC[C@H]2O[C@@H](n3ccc(N)nc3=O)C[C@@H]2OP(=O)(S)OC[C@H]2O[C@@H](n3cc(C)c(=O)[nH]c3=O)C[C@@H]2OP(=O)(S)OC[C@H]2O[C@@H](n3ccc(N)nc3=O)C[C@@H]2OP(=O)(S)OC[C@H]2O[C@@H](n3cc(C)c(=O)[nH]c3=O)C[C@@H]2OP(=O)(S)OC[C@H]2O[C@@H](n3cnc4c(=O)[nH]c(N)nc43)C[C@@H]2OP(=O)(S)OC[C@H]2O[C@@H](n3cc(C)c(=O)[nH]c3=O)C[C@@H]2O)[C@@H](COP(=O)(S)O[C@H]2[C@@H](OC)[C@H](n3cnc4c(=O)[nH]c(N)nc43)O[C@@H]2COP(=O)(S)O[C@H]2C[C@H](n3cc(C)c(=O)[nH]c3=O)O[C@@H]2COP(=O)(S)O[C@H]2C[C@H](n3ccc(N)nc3=O)O[C@@H]2COP(=O)(S)O[C@H]2C[C@H](n3cc(C)c(=O)[nH]c3=O)O[C@@H]2COP(=O)(S)O[C@H]2C[C@H](n3cnc4c(N)ncnc43)O[C@@H]2COP(=O)(S)O[C@H]2C[C@H](n3cc(C)c(=O)[nH]c3=O)O[C@@H]2COP(=O)(S)O[C@@H]2C[C@@H](n3ccc(N)nc3=O)O[C@H]2CO)O[C@H]1n1cnc2c(N)ncnc21", "note": "(stereo not given in full)", "values": [{"measurement": "Activity", "setting": "[1]", "value": "inactive"}, {"measurement": "Activity", "setting": "[2]", "value": "Dose-dependent effect"}, {"measurement": "Activity", "setting": "Mus musculus [3]", "value": "inactive"}, {"measurement": "Activity", "setting": "Mus musculus [4]", "value": "inactive"}, {"measurement": "Activity", "setting": "Mus musculus [5]", "value": "inactive"}, {"measurement": "Activity", "setting": "Mus musculus [6]", "value": "inactive"}, {"measurement": "Activity", "setting": "Mus musculus [7]", "value": "inactive"}, {"measurement": "Activity", "setting": "Mus musculus [8]", "value": "inactive"}, {"measurement": "Activity", "setting": "Mus musculus [9]", "value": "inactive"}, {"measurement": "Activity", "setting": "Mus musculus [10]", "value": "Dose-dependent effect"}, {"measurement": "Activity", "setting": "Mus musculus [11]", "value": "Active"}, {"measurement": "inhibition in vivo at 2 mg/kg", "setting": "Mus musculus [12]", "value": 50, "unit": "%"}, {"measurement": "inhibition in vivo at 20 mg/kg", "setting": "Mus musculus [13]", "value": 90, "unit": "%"}, {"measurement": "Activity", "setting": "Mus musculus [14]", "value": "Active"}, {"measurement": "inhibition in vivo at 20 mg/kg", "setting": "Mus musculus [15]", "value": 50, "unit": "%"}]}
